Screening data deposited in PubChem by several laboratories.
Hits are enriched below; roughly 1.9% of the tested compounds scored in any of these assays.
Rce1 inhib – blocks yeast Ras-converting enzyme. Q03530. yeast membranes, quenched prenylated peptide cleavage fluorescence. calls only. actives 0.27% (n = 290,000);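 active means fall in fluorescence gain of 50% or more versus controls, with final raw signal at or below 3038400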
Target sequence (Q03530 whole entry, looked up): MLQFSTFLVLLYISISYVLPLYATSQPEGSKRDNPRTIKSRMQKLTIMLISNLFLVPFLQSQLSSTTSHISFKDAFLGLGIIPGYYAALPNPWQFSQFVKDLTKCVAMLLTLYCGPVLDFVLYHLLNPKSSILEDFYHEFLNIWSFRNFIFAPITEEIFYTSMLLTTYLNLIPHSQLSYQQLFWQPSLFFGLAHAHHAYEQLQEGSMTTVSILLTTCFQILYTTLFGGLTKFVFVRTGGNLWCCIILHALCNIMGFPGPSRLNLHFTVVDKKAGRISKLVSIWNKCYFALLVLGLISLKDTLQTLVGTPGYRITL
MIN6 prolif – induces beta-cell replication in MIN6 cells; MIN6 cells proliferation, ATPlite luminescence, 48 h; cells starved in 0.2% serum; 100% = growth in 10% serum; actives 0.29% (n = 330,000); AID 2380; proliferation, % at 10 µM;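 active means compounds whose signal lies at least 3.5 SD above the mean of all wells on their plate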
PG9 Ab binder – binds the HIV-1 gp120 antibody PG9; TR-FRET gp120-PG9 antibody binding; actives 0.43% (n = 360,000); inhibition, % at 6.7 µM; in the data active means inhibition above about 8.5%
CR mimetic SO – lowers age-related superoxide in aged yeast cells. S. cerevisiae aged cells, superoxide DHE fluorescence; active compounds read low. superoxide response (% of plate mean), % at 10 µM. actives 0.18% (n = 330,000);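 active means superoxide response under a set limit, about three screen SD below normal, cut at about 65% in these data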;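 further: yeast aged for seven days with compound at 30 °C before DHE staining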
UCH37 DUB inh – inhibitors of human deubiquitinating enzyme UCH37; Q9Y5K5; purified proteasome/UCH37, Ub-AMC cleavage fluorescence; inhibition, % (no concentration beside the values); actives 0.33% (n = 330,000); AID 588478;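 active means mean inhibition over replicate wells above about 20%, limit read from the data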
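system = Proteasome-associated human UCH37 deubiquitinase | amount = 0.15 nM proteasome as dispensed | medium = pH 7.4 Tris-HCl (50 mM) with ovalbumin, ATP-MgCl2, DTT | incubation = 30 min preincubation with enzyme, 25 min cleavage at room temperature | detection = AMC fluorescence 355/460 nm | read-out basis = percent inhibition | controls = no-proteasome and no-compound wells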
NR1D1 modulator – modulators of human Rev-erb alpha DNA binding | activity, % at 10 µM | AID 1259318 | Rev-erbα–FITC-DNA binding, fluorescence polarization, 90 min | actives 0.79% (n = 370,000) | P20393;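 active means activity above about 14%, limit read from the data; passing the limit was not always enough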
UCH37 confirm – reconfirmed inhibitor of human deubiquitinase UCH37; shares compounds with UCH37 DUB inh; Proteasome-bound UCH37, Ub-AMC cleavage fluorescence; inhibition, % at 20 µM; actives 27% (n = 480); AID 624100;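 active means average inhibition over replicates above about 50%, so the earlier screening hit is confirmed, limit read from the data; inactive means the rest, counted as false positives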;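 further: based on cleavage rate fitted by regression over a 30 min kinetic read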
Numbers stand for hits; n = inactive; x = no result given; ! = a repeat was not active.

SMILES	Rce1 inhib	MIN6 prolif	PG9 Ab binder	CR mimetic SO	UCH37 DUB inh	NR1D1 modulator	UCH37 confirm
C=C(C)CNC(=S)NN=Cc1c(F)cccc1F	x	x	x	x	n	x	x
O=C(c1ccco1)N1CCN(c2nc3ccsc3c(=O)s2)CC1	n	n	n	n	n	n	x
Cc1nc2ccccc2c(=O)n1N=Cc1ccco1	x	x	x	x	n	x	x
CC(=O)Nc1ccc(C(C)=NNC(=O)c2ccc(COc3ccccc3Cl)o2)cc1	x	x	x	x	n	x	x
CCOc1ccc(C2/C(=C(/O)c3ccc(F)cc3)C(=O)C(=O)N2CCCN(C)C)cc1 (centres undefined)	n	n	n	n	35.1	n	n
O=C(O)CC/C(=C\c1ccc(N2CCOCC2)c([N+](=O)[O-])c1)c1nc2ccccc2s1	n	x	n	x	25.7	n	n
C#CCOCCOCCOCCNc1nc(N2CCN(C(=O)[C@H](CCCCN)n3cc(CN)nn3)CC2)nc(N2CCN(C(=O)[C@H](CCCCN)n3cc([C@@H](N)[C@H](C)CC)nn3)CC2)n1	x	n	n	n	36.0	n	n
COc1cc(OC)cc(C(=O)N=c2sc3ccccc3n2C)c1	n	n	n	n	n	n	x
Cc1ccc(S(=O)(=O)/N=C2\C=C(Nc3ccc(O)cc3)C(=O)c3ccccc32)cc1	x	n	x	n	48.5	x	n
Cc1cc(NC(=O)c2cccc(Cl)c2)n[nH]1	n	n	n	n	35	n	n
CCOC(=O)C1=CC[C@@H](c2ccccc2Cl)N(S(=O)(=O)c2ccc(C)cc2)[C@H]1C(=O)OCC	x	n	n	n	38.0	n	n
COc1ccc(OC)c(C=NNC(=O)CSc2nnc(CCCc3ccc(OC)c(C)c3)o2)c1	x	x	x	x	n	x	x
CCOC(=O)c1ccccc1NC(=O)C1CCN(c2ncnc3sc(C)c(C)c23)CC1	n	n	x	n	n	x	x
CS(=O)(=O)NCCC1=CCCCC1	n	n	n	n	43.8	n	79.6
Cc1c(NC(=O)C(C)OC(=O)c2ccc([N+](=O)[O-])s2)c(=O)n(-c2ccccc2)n1C (centres undefined)	n	n	n	n	77	n	n
O=C(Nc1ccccc1C(=O)NC1CCCCC1)c1ccccc1	n	n	n	n	n	n	x
Cc1c(N=C2C=CC(=O)c3ccccc32)c(=O)n(-c2ccccc2)n1C	n	x	n	x	61	n	n
Cc1c(C=NNC(=O)c2cc(C(C)(C)C)[nH]n2)c2ccccc2n1C	x	x	x	x	n	x	x
C=CCc1cccc(C=NNC(=O)C(C)Nc2cccc(C)c2)c1O (centres undefined)	x	x	x	x	n	x	x
C=CCOc1ccc(C2/C(=C(/O)c3ccc(OC)cc3)C(=O)C(=O)N2CCN2CCNCC2)cc1 (centres undefined)	n	n	n	n	55.2	n	n
O=C1C=C(Nc2ccccc2C(=O)O)c2ccccc2C1=O	n	n	n	n	82	n	93
Nc1nonc1-n1nnc(C(=O)NN=Cc2ccncc2)c1CSc1ccc(Cl)cc1	x	x	x	x	n	x	x
CC(=O)N1CCCc2cc(S(=O)(=O)NCCC3=CCCCC3)ccc21	n	n	n	n	54.5	n	76.1
O=C(O)CN1C(=O)/C(=C\c2cccc(OCc3ccc(Cl)cc3)c2)SC1=S	n	n	n	n	28	n	82
Cc1cc(C(=O)C[N+]2(C)CCOCC2)c(C)n1-c1ccc(Br)cc1	n	n	n	n	45	n	n
SMILES	Rce1 inhib	MIN6 prolif	PG9 Ab binder	CR mimetic SO	UCH37 DUB inh	NR1D1 modulator	UCH37 confirm
CC(=NNC(=O)c1ccc2c(c1)OCO2)c1ccco1	x	x	x	x	n	x	x
COc1ccc(C=Nn2cnc3c([nH]c4ccc(F)cc43)c2=O)cc1CSc1ccccn1	x	x	x	x	n	x	x
Cc1ccoc1C(=O)NCCCNC(=O)c1occc1C	n	n	n	n	48	n	n
O=C(c1ccc(-c2ccccc2)cc1)N1CCN(c2ccccc2F)CC1	n	n	n	n	n	n	x
COc1cc(C=NNC(=O)CCOc2ccccc2C)cc(Br)c1O	x	x	x	x	n	x	x
CCn1c2ccccc2c2cc(/C=N/NC(=O)c3ccncc3)ccc21	n	n	n	n	x	n	x
CCCOc1cccc(-c2cc(C(=O)NN=Cc3ccccn3)c3ccccc3n2)c1	x	x	x	x	n	x	x
CCC(CNc1cc(OC)cc2cccnc12)NC1CCCCC1 (centres undefined)	n	x	n	n	37	n	54
FC(F)(F)C1=Nc2cccc3cccc(c23)N1	x	n	n	x	57	n	n
COc1ccc(C)cc1S(=O)(=O)N1CCC(C(=O)NCCC2=CCCCC2)CC1	x	n	n	n	32.4	n	n
